CR mimetic SO: lowers age-related superoxide in aged yeast cells | superoxide response (% of plate mean), % at 10 µM | S. cerevisiae aged cells, superoxide DHE fluorescence; hits give low values | AID 2690 | actives 0.18% (n = 330,000);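 active = superoxide response under a set limit, about three screen SD below normal, cut at about 65% in these data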;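 also: yeast aged for seven days with compound at 30 °C before DHE staining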
V-ATPase pH: alters yeast V-ATPase proton transport. S. cerevisiae, pHLuorin cytosolic pH fluorescence. response, % at 10 µM. actives 0.37% (n = 350,000). AID 504577; in the data active = response mostly above about 7.3%, no sharp cut-off; inactive = mostly below about 5.4%; also: actives read high
Rce1 inh: blocks yeast Ras-converting enzyme | Q03530 | yeast membranes, quenched prenylated peptide cleavage fluorescence | calls only | actives 0.27% (n = 290,000);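 active = fall in fluorescence gain of 50% or more versus controls, with final raw signal at or below 3038400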
Target sequence (Q03530 whole entry, looked up): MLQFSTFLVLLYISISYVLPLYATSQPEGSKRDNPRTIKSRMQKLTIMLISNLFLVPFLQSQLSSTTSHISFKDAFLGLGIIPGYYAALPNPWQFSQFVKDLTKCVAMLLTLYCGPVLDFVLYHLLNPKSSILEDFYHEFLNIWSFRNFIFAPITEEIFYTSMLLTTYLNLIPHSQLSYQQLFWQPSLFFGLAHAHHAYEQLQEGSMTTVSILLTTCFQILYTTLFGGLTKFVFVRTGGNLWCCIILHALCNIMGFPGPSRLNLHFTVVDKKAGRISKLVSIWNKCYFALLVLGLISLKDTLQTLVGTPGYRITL
MIN6 prolif-1: induces beta-cell replication in MIN6 cells. MIN6 cells proliferation, ATPlite luminescence, 48 h; cells starved in 0.2% serum; 100% = growth in 10% serum. proliferation, % at 10 µM. actives 0.29% (n = 330,000);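 active = compounds whose signal lies at least 3.5 SD above the mean of all wells on their plate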
proKLK7 act: activates the human kallikrein-7 zymogen; purified proKLK7, EDANS-DABCYL substrate fluorescence; 100% is mature enzyme control, 0% vehicle; AID 652039; activation, % at 7 µM; actives 0.9% (n = 370,000);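 active = activation above the mean of all tested compounds plus 3 SD, computed per campaign excluding outliers beyond control limits, cut at about 13% in these data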
Target sequence (P49862 whole entry, looked up): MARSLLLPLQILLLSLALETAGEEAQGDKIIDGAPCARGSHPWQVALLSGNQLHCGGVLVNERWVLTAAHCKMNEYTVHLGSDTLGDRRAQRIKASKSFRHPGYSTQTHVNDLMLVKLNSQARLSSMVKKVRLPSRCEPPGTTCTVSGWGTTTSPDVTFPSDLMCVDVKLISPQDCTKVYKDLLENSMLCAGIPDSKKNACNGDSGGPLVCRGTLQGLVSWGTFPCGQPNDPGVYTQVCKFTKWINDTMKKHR
T cell modulator: modulates CD8 T cell binding to vesicles; 2C CD8+ T cell-vesicle binding, flow cytometry; hits give low values; response (vesicle binding), % at 7 µM; actives 0.068% (n = 330,000); AID 2052;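 active = response, share of CD8 T cells binding vesicles, and their 90th percentile fluorescence all below set limits, cut at about 80% in these data, passing the limit was not always enough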;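 also: values below 100% mean blocked vesicle binding to the CD8+ T cells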
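Also added: QL9-peptide-loaded Drosophila micro-vesicles bearing Ld, ICAM-1 and B7-1; Test system: purified 2C TCR transgenic mouse naive CD8+ T cells; Measured by: cytometric PE anti-B7-1 and Alexa647 anti-CD8 signals after 1% paraformaldehyde fixation; Timing: binding step 1.5 h, 37 °C, antibody labelling 20 min, ice.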
MIN6 prolif-2: confirmation of inducers of beta-cell replication in MIN6 cells; shares compounds with MIN6 prolif-1; MIN6 beta-cell proliferation, ATPlite luminescence, 48 h; cells kept in 0.2% serum; scaled between 0.2% and 10% serum; proliferation increase, % at 50 µM; 920 tested, under 10 active; AID 463095;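 active = proliferation increase above 40% at any of the four tested concentrations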
CR mimetic CP: confirmation of caloric restriction mimetics inhibiting yeast age-related superoxide; actives 1% (n = 850); superoxide response (% of plate), % at 10 µM; shares compounds with CR mimetic SO; S. cerevisiae aging, superoxide DHE fluorescence; hits give low values;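 active = superoxide signal below 65% of the plate average of sample wells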;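 also: cells aged with compound for 7 days at 30 degrees C before staining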
DHE counter: compound alters DHE oxidation or fluorescence in yeast; fluorescence response, % at 10 µM; 850 tested, under 10 active; S. cerevisiae BY4741, flow cytometry; hits give low values; shares compounds with CR mimetic SO;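 active = fluorescence response below 15%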;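 also: lower means stronger quenching of DHE signal or ROS scavenging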
V-ATPase pH SP: yeast V-ATPase proton transport regulation; shares compounds with V-ATPase pH; actives 2% (n = 980); AID 602197; S. cerevisiae pHLuorin cytosolic pH; response, % at 10 µM; in the data active = response above about 24%
Of the large screens only hits and unclear results are named; the others gave an inactive call (follow-up assays come after a bar, where shown). Hits are enriched below; roughly 1.9% of the tested compounds scored in any of these assays.

C[C@]12CCC3[C@@H](CC[C@H]4C[C@@H](O)CC[C@]34C)C1CCC2=O (some centres undefined)	none
O=[N+]([O-])/C=C/c1c(Cl)cccc1Cl	none (no result: CR mimetic SO, Rce1 inh, MIN6 prolif-1, T cell modulator)
C[C@]12CCC3C(CC[C@@H]4C[C@H](O)CC[C@]34C)C1CCC2=O (some centres undefined)	CR mimetic SO 64.2 (no result: Rce1 inh) | CR mimetic CP inactive | DHE counter inactive
CN(C)CC#CCC(O)(c1ccccc1)C1CCCC1 (centres undefined)	none
C[C@]12CC[C@@H](O)C[C@@H]1CC[C@@H]1[C@@H]2CC[C@]2(C)[C@@H](O)CC[C@@H]12	none
CNCC[C@@H](Oc1ccc(C(F)(F)F)cc1)c1ccccc1	none (no result: Rce1 inh)
C[C@]12CCC3C(CC[C@H]4C[C@@H](O)CC[C@]34C)C1C[C@@H](O)[C@]2(C)O (some centres undefined)	none (no result: Rce1 inh) | CR mimetic CP inactive | DHE counter inactive
CC12CCC(=O)C=C1CCC1C2CCC2(C)C1CCC2(O)CC#N (centres undefined)	V-ATPase pH 12.4 (no result: CR mimetic SO, Rce1 inh, MIN6 prolif-1, T cell modulator) | V-ATPase pH SP inactive
Cc1ccc(-n2c(O)c(/C=C/C=Nc3ccccc3)c(=O)[nH]c2=O)cc1	V-ATPase pH 84.5 | V-ATPase pH SP inactive
COC(=O)C1C(c2ccc(F)cc2)CC2CCC1N2C (centres undefined)	none (no result: CR mimetic SO, V-ATPase pH, Rce1 inh, MIN6 prolif-1, T cell modulator)
Cn1c(O)c(C(=Nc2ccc(F)cc2)c2ccccc2Cl)c(=O)n(C)c1=O	CR mimetic SO 61.9 | CR mimetic CP inactive | DHE counter inactive
Nc1c2c(nc3ccccc13)CCN(Cc1ccccc1)C2	none
C[C@]12CCC3C(CCC4=C/C(=N/OCC(=O)NC(CCC(N)=O)C(=O)O)CC[C@@]43C)C1CCC2O (some centres undefined)	none
Cc1ccc(/C=C2/Sc3ccc(C(=O)N4CCC5(CC4)OCCO5)cc3NC2=O)cc1	none
Cc1ccc(-n2c(O)c(C=Nc3ccc(S(N)(=O)=O)cc3)c(=O)[nH]c2=O)cc1	none
OC1CN2CCCC(O)C2C1O (centres undefined)	none (no result: CR mimetic SO, V-ATPase pH, Rce1 inh, MIN6 prolif-1, T cell modulator)
CN(C)CC#CCn1c2ccccc2c2ccccc21	none | CR mimetic CP inactive | DHE counter inactive
CCC1(Cc2ccccc2)C(=O)NC(=S)N(C)C1=O (centres undefined)	none (no result: CR mimetic SO, Rce1 inh, MIN6 prolif-1, T cell modulator)
C[C@]12CCC(=O)CC1CCC1C2CC[C@]2(C)C(OC(=O)CCC(=O)O)CCC12 (some centres undefined)	CR mimetic SO 64.4 | CR mimetic CP inactive | DHE counter inactive
CC/C(=N\NC(=O)c1ccccc1Cl)c1c(O)n(C2CCCCC2)c(=O)[nH]c1=O	none
CCCCn1c(C)c(C(=O)O)c2cc(OC)c3ccccc3c21	none
C#C[C@]1(O)[C@H](O)CC2C3CC[C@H]4C[C@@H](O)CC[C@]4(C)C3CC[C@@]21C (some centres undefined)	none (no result: V-ATPase pH, Rce1 inh) | CR mimetic CP inactive | DHE counter inactive
Nc1cc2nc3ccccc3nc2cc1N	CR mimetic SO 40.8 | CR mimetic CP inactive | DHE counter inactive
CC/C(=N\NC(=O)c1ccccc1)c1c(O)n(C2CCCCC2)c(=O)[nH]c1=O	MIN6 prolif-1 11.6 | MIN6 prolif-2 inactive
CC12CCC3C(CCC4C/C(=N/O)CCC43C)C1CCC2O (centres undefined)	none
CCOC(=O)[C@]12Cc3cc(C)ccc3[C@H]1N(C(C)C)C(=O)c1ccccc12	none (no result: CR mimetic SO, V-ATPase pH, Rce1 inh, MIN6 prolif-1, T cell modulator)
CC(=O)c1ccc(OC(NC(=O)c2ccco2)C(Cl)(Cl)Cl)cc1 (centres undefined)	MIN6 prolif-1 7.2 | MIN6 prolif-2 inactive
C[C@]12CCC3C(CCC4=C/C(=N/OCC(=O)NC(CCC(=O)O)C(=O)O)CC[C@@]43C)C1CCC2O (some centres undefined)	CR mimetic SO 58.0 | CR mimetic CP inactive | DHE counter inactive
C[C@]12CC(=O)CC1CCC1C2CC[C@@]2(C)C1CC[C@@H]2O (some centres undefined)	none
C[C@]12CC[C@H](O)CC1C(=O)CC1C2CC[C@@]2(C)C1CC[C@@H]2O (some centres undefined)	none (no result: Rce1 inh) | CR mimetic CP inactive | DHE counter inactive
C[C@]12CCC(=O)C=C1CC[C@@H]1C2CC[C@]2(C)C(=O)CCC12 (some centres undefined)	none
C[CH2][Hg][S]c1ccccc1C(=O)O	none (no result: Rce1 inh)
C[C@]12CCC3C(CC[C@@H]4CC(=O)CC[C@]34C)C1CC[C@@H]2O (some centres undefined)	CR mimetic SO 54.3 (no result: Rce1 inh) | CR mimetic CP inactive | DHE counter inactive
CC12CC(=O)C3C(CCC4CC(=O)C=CC43C)C1CCC2=O (centres undefined)	none (no result: CR mimetic SO, Rce1 inh, MIN6 prolif-1, T cell modulator)
C[C@]12CCC3C(CC[C@H]4C[C@@H](O)CC[C@]34C)C1C[C@@H](N)[C@@H]2O (some centres undefined)	none (no result: Rce1 inh) | CR mimetic CP inactive | DHE counter inactive
CCOC(=O)[C@]12Cc3cc(C)ccc3[C@H]1N(C1CCCCC1)C(=O)c1cc(OC)ccc12	none (no result: CR mimetic SO, V-ATPase pH, Rce1 inh, MIN6 prolif-1, T cell modulator)
COc1cccc(-n2c(/C=C/c3ccccn3)nc3ccccc3c2=O)c1	MIN6 prolif-1 8.5 | MIN6 prolif-2 inactive
C[C@]12CCC3C(CC[C@H]4C[C@@H](O)CC[C@]34C)[C@H]1CC[C@H]2O (some centres undefined)	none (no result: Rce1 inh) | CR mimetic CP inactive | DHE counter inactive
C[C@]12CCC(=O)C[C@@H]1CC[C@@H]1[C@@H]2CC[C@]2(C)[C@@H](O)CC[C@@H]12	CR mimetic SO 54.3 (no result: Rce1 inh) | CR mimetic CP inactive | DHE counter inactive
NS(=O)(=O)c1ccc(N=Cc2c(O)n(-c3ccccc3)c(=O)[nH]c2=O)cc1	MIN6 prolif-1 8.2 | MIN6 prolif-2 inactive
C[C@]12CC[C@H](O)C[C@H]1CC[C@@H]1[C@@H]2CC[C@]2(C)C(=O)CC[C@@H]12	CR mimetic SO 48.5 (no result: Rce1 inh) | CR mimetic CP inactive | DHE counter inactive
C[C@]12CCC3C(CC[C@H]4C[C@@H](O)CC[C@]34C)C1CC[C@@]2(O)C(F)(F)F (some centres undefined)	none (no result: V-ATPase pH, Rce1 inh) | CR mimetic CP inactive | DHE counter inactive
Cc1cccc(-n2c(/C=C/c3ccccn3)nc3ccccc3c2=O)c1	none

Source: PubChem (several laboratories)
